Experimental data reported in PubChem BioAssay AID588421 (The Scripps Research Institute Molecular Screening Center, 2011).
Active and inactive are the calls of the source.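 Rule for the calls: active = IC50 at or below 1 µM; inactive = the rest.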

Biological target: Protein-arginine deiminase type-4 (Homo sapiens) (UniProt Q9UM07)
Experiment: PAD4 enzyme inhibition potency, late-stage follow-up, biochemical, BAEE substrate, citrulline absorbance, 0-500 µM range (AID 588421)
Conditions: recombinant PAD4, BAEE citrulline colorimetric absorbance
In short: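 assay system = recombinant human PAD4 enzyme (protein-arginine deiminase 4) | input = PAD4 enzyme at 0.2 µM | timing = 15 min preincubation (37 °C), 15 min reaction | read-out basis = IC50 from fitted fractional PAD4 activity, citrulline standard curve | signal = colorimetric absorbance of citrulline product at 540 nm | also added = BAEE substrate at 10 mM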

Sequence of Protein-arginine deiminase type-4 (Homo sapiens) (Q9UM07 whole entry, looked up): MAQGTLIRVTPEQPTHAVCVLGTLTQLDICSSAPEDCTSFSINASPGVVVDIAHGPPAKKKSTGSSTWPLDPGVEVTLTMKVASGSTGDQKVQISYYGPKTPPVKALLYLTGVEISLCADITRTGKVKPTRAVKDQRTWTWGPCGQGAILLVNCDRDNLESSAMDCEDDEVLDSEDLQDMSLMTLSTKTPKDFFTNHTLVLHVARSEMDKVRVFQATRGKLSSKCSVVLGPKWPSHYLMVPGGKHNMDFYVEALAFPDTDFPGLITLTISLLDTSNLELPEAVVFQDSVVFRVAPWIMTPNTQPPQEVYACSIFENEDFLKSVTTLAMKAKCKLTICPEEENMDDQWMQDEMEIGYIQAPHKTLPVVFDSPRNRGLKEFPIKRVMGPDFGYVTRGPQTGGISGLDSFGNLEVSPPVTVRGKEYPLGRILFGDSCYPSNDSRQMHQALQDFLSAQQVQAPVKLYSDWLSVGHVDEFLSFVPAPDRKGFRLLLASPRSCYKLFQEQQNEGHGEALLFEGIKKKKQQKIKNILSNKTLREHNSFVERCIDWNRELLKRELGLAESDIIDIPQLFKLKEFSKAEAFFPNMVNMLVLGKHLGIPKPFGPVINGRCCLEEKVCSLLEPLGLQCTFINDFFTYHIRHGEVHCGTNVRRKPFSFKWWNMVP

COC(=O)c1nc(C(=O)OC)c(NC(C)=O)c(-c2ccccc2Br)c1C
IC50: inactive
